pIC50: −log10 of the molar value. One block for each molecule: values may come before it. Calls of active or inactive are those of the source. The rule behind the calls is not given here.
What was measured:
HFL1 [1] = assay: Antiproliferative activity against human HFL1 cells assessed as reduction in cell proliferation measured after 24 hrs by CCK-8 assay; assay type: functional, cell-based; conditions: HFL1, 24 h
In short: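 Human fetal lung fibroblasts (HFL-1); growth inhibition quantified with CCK-8; IC50 averaged from 3 experiments, each in duplicate.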

[2] = Half life in Sprague-Dawley rat model of bleomycin-induced pulmonary fibrosis at 2 mg/kg, iv by LC-MS/MS analysis; assay type: ADME, organism-based; conditions: in vivo
In short: (§1)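 Male Sprague-Dawley rats with induced pulmonary fibrosis; single i.v. (2.0 mg kg⁻¹) or p.o. (5.0 mg kg⁻¹) administration. Plasma samples stored at −70 °C; the supernatant was analysed by LC-MS/MS for PK parameters.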

[3] = AUClast in Sprague-Dawley rat model of bleomycin-induced pulmonary fibrosis at 2 mg/kg, iv by LC-MS/MS analysis; assay type: ADME, organism-based; parameters: time 0 - last, dose 2 mg/kg, route iv; conditions: in vivo; in short: as §1
[4] = AUC(infinity) in Sprague-Dawley rat model of bleomycin-induced pulmonary fibrosis at 2 mg/kg, iv by LC-MS/MS analysis; assay type: ADME, organism-based; parameters: time infinity, dose 2 mg/kg, route iv; conditions: in vivo; in short: as §1
[5] = Clearance in Sprague-Dawley rat model of bleomycin-induced pulmonary fibrosis at 2 mg/kg, iv by LC-MS/MS analysis; assay type: ADME, organism-based; conditions: in vivo; in short: as §1
[6] = Half life in Sprague-Dawley rat model of bleomycin-induced pulmonary fibrosis at 5 mg/kg, po by LC-MS/MS analysis; assay type: ADME, organism-based; conditions: in vivo; in short: as §1
[7] = AUClast in Sprague-Dawley rat model of bleomycin-induced pulmonary fibrosis at 5 mg/kg, po by LC-MS/MS analysis; assay type: ADME, organism-based; parameters: time 0 - last, dose 5 mg/kg, route po; conditions: in vivo; in short: as §1
[8] = AUC(infinity) in Sprague-Dawley rat model of bleomycin-induced pulmonary fibrosis at 5 mg/kg, po by LC-MS/MS analysis; assay type: ADME, organism-based; parameters: time infinity, dose 5 mg/kg, route po; conditions: in vivo; in short: as §1
[9] = Half life in Sprague-Dawley rat model of bleomycin-induced pulmonary fibrosis at 1 mg/kg, iv by LC-MS/MS analysis; assay type: ADME, organism-based; conditions: in vivo
[10] = AUClast in Sprague-Dawley rat model of bleomycin-induced pulmonary fibrosis at 1 mg/kg, iv by LC-MS/MS analysis; assay type: ADME, organism-based; parameters: time 0 - last, dose 1 mg/kg, route iv; conditions: in vivo
[11] = AUC(infinity) in Sprague-Dawley rat model of bleomycin-induced pulmonary fibrosis at 1 mg/kg, iv by LC-MS/MS analysis; assay type: ADME, organism-based; parameters: time infinity, dose 1 mg/kg, route iv; conditions: in vivo
[12] = Clearance in Sprague-Dawley rat model of bleomycin-induced pulmonary fibrosis at 1 mg/kg, iv by LC-MS/MS analysis; assay type: ADME, organism-based; conditions: in vivo
[13] = Tmax in Sprague-Dawley rat model of bleomycin-induced pulmonary fibrosis at 5 mg/kg, po by LC-MS/MS analysis; assay type: ADME, organism-based; conditions: in vivo
In short: (§2)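 Male Sprague-Dawley rats with induced pulmonary fibrosis were dosed 2.0 mg kg⁻¹ i.v. or 5.0 mg kg⁻¹ p.o. Plasma was stored at -70 °C, and the supernatant was analysed by LC-MS/MS.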

[14] = Cmax in Sprague-Dawley rat model of bleomycin-induced pulmonary fibrosis at 5 mg/kg, po by LC-MS/MS analysis; assay type: ADME, organism-based; parameters: dose 5 mg/kg, route po; conditions: in vivo; in short: as §1
[15] = Oral bioavailability in Sprague-Dawley rat model of bleomycin-induced pulmonary fibrosis at 5 mg/kg by LC-MS/MS analysis; assay type: ADME, organism-based; conditions: in vivo; in short: as §2
HFL1 [16] = assay: Antifibrotic activity in TGF-beta1-induced HFL1 cell injury assessed as alpha-SMA expression at 3 mM measured after 48 hrs by Western blot analysis (reference value: 100%); assay type: functional, Homo sapiens
In short: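 HFL-1 cells stimulated with TGF-β1; α-SMA protein detected by Western blot with anti-α-SMA antibody, normalised to tubulin; mean of n = 3.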

HFL1 [17] = assay: Antifibrotic activity in TGF-beta1-induced HFL1 cell injury assessed as down regulation of collagen 1 mRNA expression at 3 mM measured after 24 hrs by RT-PCR analysis; assay type: functional, cell-based; conditions: Homo sapiens
In short: (§3)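 TGF-β1-induced HFL-1 cells treated 24 h (test range 0.625–10 μM; comparator 3 mM); collagen 1 and collagen 3 mRNA measured by RT-PCR; mean of n = 3.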

HFL1 [18] = assay: Antifibrotic activity in TGF-beta1-induced HFL1 cell injury assessed as down regulation of collagen 3 mRNA expression at 3 mM measured after 24 hrs by RT-PCR analysis; assay type: functional, cell-based; conditions: Homo sapiens; in short: as §3
[19] = Cmax in Sprague-Dawley rat model of bleomycin-induced pulmonary fibrosis at 2 mg/kg, iv by LC-MS/MS analysis; assay type: ADME, organism-based; parameters: dose 2 mg/kg, route iv; conditions: in vivo; in short: as §1
[20] = Tmax in Sprague-Dawley rat model of bleomycin-induced pulmonary fibrosis at 10 mg/kg, po by LC-MS/MS analysis; assay type: ADME, organism-based; conditions: in vivo
[21] = Cmax in Sprague-Dawley rat model of bleomycin-induced pulmonary fibrosis at 10 mg/kg, po by LC-MS/MS analysis; assay type: ADME, organism-based; parameters: dose 10 mg/kg, route po; conditions: in vivo
[22] = Half life in Sprague-Dawley rat model of bleomycin-induced pulmonary fibrosis at 10 mg/kg, po by LC-MS/MS analysis; assay type: ADME, organism-based; conditions: in vivo
[23] = AUClast in Sprague-Dawley rat model of bleomycin-induced pulmonary fibrosis at 10 mg/kg, po by LC-MS/MS analysis; assay type: ADME, organism-based; parameters: time 0 - last, dose 10 mg/kg, route po; conditions: in vivo
[24] = AUC(infinity) in Sprague-Dawley rat model of bleomycin-induced pulmonary fibrosis at 10 mg/kg, po by LC-MS/MS analysis; assay type: ADME, organism-based; parameters: time infinity, dose 10 mg/kg, route po; conditions: in vivo
[25] = Oral bioavailability in Sprague-Dawley rat model of bleomycin-induced pulmonary fibrosis at 10 mg/kg by LC-MS/MS analysis; assay type: ADME, organism-based; conditions: in vivo
Rattus norvegicus = assay: Antifibrotic activity against bleomycin-induced pulmonary fibrosis in Sprague-Dawley rat assessed as reduction in lung histopathological changes at 100 mg/kg, po administered daily for 1 to 14 days starting from post bleomycin stimulation by H and E staining based assay; assay type: functional, organism-based; conditions: time 1-14 day
In short: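 Bleomycin-induced lung fibrosis in SD rats; oral dosing daily from day 1 for 14 days; saline for sham and bleomycin groups; comparator 100 mg kg⁻¹ d, test doses 2 and 6 mg kg⁻¹ d; lung pathology assessed by HE histology.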

SMILES: Cc1cc(=O)n(-c2ccc(N3CCC(Cc4ccccc4Cl)CC3)c(Cl)c2)c(C)n1
pIC50 (HFL1 [1]): 4.15

SMILES: Cc1cc(=O)n(-c2ccc(N3CCC(Cc4cccc(F)c4)CC3)cn2)c(C)n1
pIC50 (HFL1 [1]): 3.89

half-life [2]: 5.27 h
AUC(0-t) [3]: 1110 ng·h/mL
AUC(0-inf) [4]: 1130 ng·h/mL
clearance [5]: 29.8 mL/min/kg
half-life [6]: 5.21 h
AUC(0-t) [7]: 1560 ng·h/mL
AUC(0-inf) [8]: 1600 ng·h/mL
SMILES: Cc1cc(=O)n(-c2ccc(N3CCC(Cc4cccc5ccccc45)CC3)c(F)c2)c(C)n1
pIC50 (HFL1 [1]): 4.22

SMILES: Cc1cc(=O)n(-c2ccc(N3CCC(Cc4ccc(F)cc4)CC3)c(F)c2)c(C)n1
pIC50 (HFL1 [1]): 3.96

half-life [6]: 4.3 h
AUC(0-t) [7]: 32600 ng·h/mL
AUC(0-inf) [8]: 33500 ng·h/mL
half-life [9]: 4.3 h
AUC(0-t) [10]: 7130 ng·h/mL
AUC(0-inf) [11]: 7290 ng·h/mL
clearance [12]: 1.67 mL/min/kg
Tmax [13]: 0.5 h
Cmax [14]: 4720 ng/mL
bioavailability [15]: 92%
SMILES: Cc1cc(=O)n(-c2ccc(N3CCOCC3)c(F)c2)c(C)n1
pIC50 (HFL1 [1]): 2.18

SMILES: Cc1cc(=O)n(-c2ccc(N3CCC(Nc4cccc(C(F)(F)F)c4)CC3)c(Cl)c2)c(C)n1
pIC50 (HFL1 [1]): 4.22

SMILES: Cc1cc(=O)n(-c2ccc(N3CCC(Cc4ccc5ccccc5c4)CC3)c(Cl)c2)c(C)n1
pIC50 (HFL1 [1]): 4.05

half-life [2]: 13.5 h
AUC(0-t) [3]: 2460 ng·h/mL
AUC(0-inf) [4]: 3220 ng·h/mL
clearance [5]: 10.3 mL/min/kg
half-life [6]: 11.8 h
AUC(0-t) [7]: 5180 ng·h/mL
AUC(0-inf) [8]: 7080 ng·h/mL
SMILES: Cc1cc(=O)n(-c2ccc(N3CCC(Cc4cccc(C(F)(F)F)c4)CC3)c(Cl)c2)c(C)n1
pIC50 (HFL1 [1]): 4.22

SMILES: Cc1cc(=O)n(-c2ccc(N3CCC(Oc4cccc(F)c4)CC3)c(F)c2)c(C)n1
pIC50 (HFL1 [1]): 3.96

SMILES: Cc1cc(=O)n(-c2ccc(N3CCC(Cc4cccc(F)c4)CC3)c(Cl)c2)c(C)n1
pIC50 (HFL1 [1]): 4.22

half-life [2]: 8.2 h
AUC(0-t) [3]: 2190 ng·h/mL
AUC(0-inf) [4]: 2400 ng·h/mL
clearance [5]: 13.8 mL/min/kg
half-life [6]: 8.41 h
AUC(0-t) [7]: 5690 ng·h/mL
AUC(0-inf) [8]: 6360 ng·h/mL
SMILES: Cc1cc(=O)n(-c2ccc(N3CCC(Cc4cc(F)c(F)c(F)c4)CC3)c(Cl)c2)c(C)n1
pIC50 (HFL1 [1]): 4.22

SMILES: Cc1cccc(CC2CCN(c3ccc(-n4c(C)nc(C)cc4=O)cc3F)CC2)c1
pIC50 (HFL1 [1]): 4.00

SMILES: Cc1cc(=O)n(-c2ccc(N3CCC(Cc4cccc(F)c4)CC3)nc2)c(C)n1
pIC50 (HFL1 [1]): 3.89

half-life [2]: 6.73 h
AUC(0-t) [3]: 1450 ng·h/mL
AUC(0-inf) [4]: 3260 ng·h/mL
clearance [5]: 10.8 mL/min/kg
half-life [6]: 5.26 h
AUC(0-t) [7]: 1550 ng·h/mL
AUC(0-inf) [8]: 3410 ng·h/mL
SMILES: Cc1cc(=O)n(-c2ccc(N3CCC(COc4cccc(F)c4)CC3)c(Cl)c2)c(C)n1
pIC50 (HFL1 [1]): 4.30

SMILES: Cc1cc(=O)n(-c2cnc(N3CCC(Cc4cccc(F)c4)CC3)c(Cl)c2)c(C)n1
pIC50 (HFL1 [1]): 4.22

SMILES: Cc1cc(=O)n(-c2ccc(N3CCC(Cc4cccc5cccnc45)CC3)c(Cl)c2)c(C)n1
pIC50 (HFL1 [1]): 3.92

half-life [2]: 0.4 h
AUC(0-t) [3]: 649 ng·h/mL
AUC(0-inf) [4]: 650 ng·h/mL
clearance [5]: 53.3 mL/min/kg
Cmax [19]: 1010 ng/mL
Tmax [20]: 0.3 h
Cmax [21]: 5070 ng/mL
half-life [22]: 0.4 h
AUC(0-t) [23]: 3460 ng·h/mL
AUC(0-inf) [24]: 3460 ng·h/mL
bioavailability [25]: 107%
SMILES: Cc1ccc(=O)n(-c2ccccc2)c1 [PIRFENIDONE]
Activity (HFL1 [16]): 83.71%
pIC50 (HFL1 [1]): 2.04
Activity (HFL1 [17]): Active
Activity (HFL1 [18]): Active
Activity (Rattus norvegicus): Active

SMILES: Cc1cc(=O)n(-c2ccc(N3CCC(Cc4ccccc4-c4ccccc4)CC3)c(Cl)c2)c(C)n1
pIC50 (HFL1 [1]): 4.15

half-life [2]: 10.9 h
AUC(0-t) [3]: 898 ng·h/mL
AUC(0-inf) [4]: 1060 ng·h/mL
clearance [5]: 15.8 mL/min/kg
half-life [6]: 9.6 h
AUC(0-t) [7]: 1750 ng·h/mL
AUC(0-inf) [8]: 2030 ng·h/mL
SMILES: Cc1cc(=O)n(-c2ccc(N3CCC(Cc4cccc(Cl)c4)CC3)c(Cl)c2)c(C)n1
pIC50 (HFL1 [1]): 4.30

SMILES: Cc1cc(=O)n(-c2cnc(N3CCC(Oc4cccc(F)c4)CC3)c(Cl)c2)c(C)n1
pIC50 (HFL1 [1]): 4.15

SMILES: C=CCc1ccccc1OC1CCN(c2ccc(-n3c(C)nc(C)cc3=O)cc2Cl)CC1
pIC50 (HFL1 [1]): 4.15

Reference: ChEMBL document CHEMBL5136958, “The development of HEC-866 and its analogues for the treatment of idiopathic pulmonary fibrosis” (RSC Med Chem, 2021)
